Screens: PubChem BioAssay, The Scripps Research Institute Molecular Screening Center
Sampled rows, rich in hits. Any-hit rate of the full collection: about 2.9%.
S1P1 ag pot = S1P1 (human) agonism or agonism potentiation; P21453; 56,000 compounds, 0.57% hits; S1P1 CRE-bla cells, forskolin, beta-lactamase FRET, potentiator mode; S1P1 agonist co-added at EC20, 2 nM; 100% = saturating reference agonist, 0% = basal; AID 449; activation, % at 9.5 µM;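 active = activation above a cutoff set at the mean activation of all tested compounds plus 3 SD, cut at about 54% in these data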;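 note: forskolin at 4 µM as EC80 and the EC20 agonist is SEW2871; 100% = SEW2871 at its EC100 plus forskolin at EC80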
HTR1E antagonist = 5-HT1E (human) receptor antagonism. P28566. CHO 5-HT1E Ga15 NFAT-bla reporter, FRET, antagonist. inhibition, % at 6 µM. 65,000 compounds, 0.99% hits. AID 571;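 active = inhibition above a set limit, the mean inhibition across every tested compound plus 3 SD, cut at about 29% in these data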;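 note: signal is the 460 over 535 nm emission ratio of beta-lactamase substrate; 0% = agonist plus DMSO wells and 100% = wells without agonist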
5HT1a antag = 5-HT1a (human) receptor antagonism. P08908. CHO 5-HT1a Ga15 NFAT-bla reporter, antagonist mode. inhibition, % at 10 µM. 62,000 compounds, 0.68% hits. AID 612;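 active = inhibition above the mean of all tested compounds plus 3 SD, cut at about 43% in these data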;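 note: receptor stimulated by 5-CT agonist at 100 nM near EC80; beta-lactamase reporter measured by ratiometric fluorescence of a cleavable substrate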
Target sequence (P08908 whole entry, looked up): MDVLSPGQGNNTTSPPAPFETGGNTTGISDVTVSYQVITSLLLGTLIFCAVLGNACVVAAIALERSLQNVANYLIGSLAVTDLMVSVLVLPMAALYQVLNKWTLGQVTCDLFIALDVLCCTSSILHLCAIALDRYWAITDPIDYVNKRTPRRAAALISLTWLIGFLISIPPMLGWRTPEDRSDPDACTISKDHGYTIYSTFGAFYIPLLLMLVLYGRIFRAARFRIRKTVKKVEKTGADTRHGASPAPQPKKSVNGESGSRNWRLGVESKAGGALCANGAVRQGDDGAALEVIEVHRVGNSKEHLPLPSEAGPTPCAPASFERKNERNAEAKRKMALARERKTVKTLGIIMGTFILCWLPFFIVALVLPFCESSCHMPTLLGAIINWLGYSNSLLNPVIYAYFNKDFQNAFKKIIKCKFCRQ
HTR1A agonist = agonists of human 5-HT1a serotonin receptor. CHO 5-HT1a Ga15 NFAT-bla reporter, FRET ratio; 0% basal, 100% maximal reference agonist. activation, % at 10 µM. P08908. 65,000 compounds, 0.56% hits;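 active = activation above the screen-wide mean activation plus 3 SD, cut at about 19% in these data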;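 note: 0% = DMSO wells and 100% = 5-CT at EC100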
S1P3 ag = activates the human S1P3 receptor; Q99500; S1P3 NFAT-BLA reporter cells, agonism, FRET ratio; relative to 1 µM S1P, basal subtracted; activation, % at 4.5 µM; 60,000 compounds, 0.1% hits; AID 373;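 active = activation above the screen-wide mean plus 3 SD, cut at about 4.5% in these data, passing the limit was not always enough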
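Benchmarks: high control 1 µM S1P / System: stable CHO line with human S1P3, Gα16, NFAT-BLA reporter / Dosing: single compound concentration, 4.5 µM final / Timing: 4 h compound at 37 °C, 2 h substrate at RT / Measured by: FRET β-lactamase substrate fluorescence, excitation 405 nm, 460/535 nm emission ratio, background-subtracted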
HTR1E agonist = agonists of human 5-HT1E serotonin receptor; CHO 5-HT1E Ga15 NFAT-bla reporter, FRET; 0% DMSO wells, 100% control agonist wells; 65,000 compounds, 0.69% hits; activation, % at 6 µM; AID 574;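 active = activation above a set limit, the screen-wide mean activation plus 3 SD, cut at about 8.5% in these data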;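 note: 100% = positive control agonist at 1 µM giving full maximal response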
* = called active by the depositor.

What do the screens show for `CCOC(=O)c1ccc(NC(=O)Cn2cccc2)cc1`?
S1P1 ag pot: -14; HTR1E antagonist: -2; 5HT1a antag: 7; HTR1A agonist: -2; S1P3 ag: -1; HTR1E agonist: 26*

Results for COc1cccc(Cn2c(-c3nonc3N)nc3ccccc32)c1 ?
S1P1 ag pot: 7; HTR1E antagonist: 39*; 5HT1a antag: 46*; HTR1A agonist: -2; S1P3 ag: 0; HTR1E agonist: 0

How did CC1(C)CC(=O)C(C=Nc2ccc(O)cc2)=C(O)C1 do in these assays?
S1P1 ag pot: 51; HTR1E antagonist: 10; 5HT1a antag: 12; HTR1A agonist: -5; S1P3 ag: -2; HTR1E agonist: 0

Results for Cn1cc(Cl)c(C(=O)N2CCN(c3ncccn3)CC2)n1 ?
S1P1 ag pot: -36; HTR1E antagonist: -7; 5HT1a antag: -11; HTR1A agonist: -5; S1P3 ag: 0; HTR1E agonist: 0

Results for CCCNC(=O)c1c(N)n(-c2ccc3c(c2)OCO3)c2nc3ccccc3nc12 ?
S1P1 ag pot: 8; HTR1E antagonist: -9; 5HT1a antag: 6; HTR1A agonist: 3; S1P3 ag: 0; HTR1E agonist: 1

What do the screens show for `COc1ccccc1-c1nn2c(-c3ccccc3Cl)nnc2s1`?
HTR1E antagonist: -2; 5HT1a antag: 4; HTR1A agonist: -2; S1P3 ag: -1; HTR1E agonist: -1

What do the screens show for `CCN1CCN(C(=O)C2c3cc(OC)c(OC)cc3C(=O)N(C)C2c2ccc(SC)cc2)CC1` (stereo unspecified)?
HTR1E antagonist: -1; 5HT1a antag: 60*; HTR1A agonist: -1; HTR1E agonist: -1

How did O=C(CCCN1C(=O)CSc2ncccc21)N1CCN(Cc2ccccc2)CC1 do in these assays?
S1P1 ag pot: -16; HTR1E antagonist: -6; 5HT1a antag: -4; HTR1A agonist: 0; S1P3 ag: 0; HTR1E agonist: 1

How did Cc1ccccc1OCc1nc(-c2ccc(NC(=O)c3ccc4c(c3)OCO4)cc2)no1 do in these assays?
S1P1 ag pot: 10; HTR1E antagonist: 21; 5HT1a antag: 16; HTR1A agonist: 2; S1P3 ag: -2; HTR1E agonist: 9.2*

Results for N#Cc1cc2c(=O)n3ccccc3nc2n(Cc2cccnc2)c1=N ?
HTR1E antagonist: -1; 5HT1a antag: 7; HTR1A agonist: -1; HTR1E agonist: -1

How did COc1ccc(Cc2nnn(CC(=O)O)n2)cc1 do in these assays?
S1P1 ag pot: -45; HTR1E antagonist: -7; 5HT1a antag: -10; HTR1A agonist: -3; S1P3 ag: 0; HTR1E agonist: 2

What do the screens show for `C=C(C)c1nc(N)nc(N)n1`?
S1P1 ag pot: -5; HTR1E antagonist: 2; 5HT1a antag: 12; HTR1A agonist: 32*; S1P3 ag: 0; HTR1E agonist: 0

How did COc1ccc(Oc2c(-c3ccc(O)cc3O)n[nH]c2C)cc1 do in these assays?
S1P1 ag pot: 8; HTR1E antagonist: -3; 5HT1a antag: 6; HTR1A agonist: 1; S1P3 ag: 2; HTR1E agonist: 1

Results for CCOC(=O)Cc1c(C)c2ccc(N(CC)CC)cc2oc1=O ?
S1P1 ag pot: -25; HTR1E antagonist: -2; 5HT1a antag: -27; HTR1A agonist: 25*; S1P3 ag: 3; HTR1E agonist: 7

What do the screens show for `O=C(Nn1cnnc1)c1ccccc1CCc1ccccc1`?
HTR1E antagonist: 10; 5HT1a antag: 4; HTR1A agonist: -2; S1P3 ag: -1; HTR1E agonist: 0

How did CC(=O)Nc1ccccc1OCC(=O)c1cc(C)n(Cc2cccs2)c1C do in these assays?
S1P1 ag pot: 110*; HTR1E antagonist: 5; 5HT1a antag: 47*; HTR1A agonist: -1; S1P3 ag: -2; HTR1E agonist: 0

What do the screens show for `CCCCn1c(SCc2cc(=O)n3ccsc3n2)nc2cc(C(=O)OC)ccc2c1=O`?
S1P1 ag pot: 3; HTR1E antagonist: 1; 5HT1a antag: -3; HTR1A agonist: 0; S1P3 ag: 0; HTR1E agonist: 0

What do the screens show for `CCCCOc1ccccc1NC(=O)Cn1c(-c2nonc2N)nc2ccccc21`?
S1P1 ag pot: 29; HTR1E antagonist: 71*; 5HT1a antag: 62*; HTR1A agonist: -3; S1P3 ag: -1; HTR1E agonist: 3

What do the screens show for `CCNc1nc(NC(C)(C)C)nc(N(C#N)CC)n1`?
S1P1 ag pot: -72; HTR1E antagonist: 29*; 5HT1a antag: -7; HTR1A agonist: 2; S1P3 ag: 1; HTR1E agonist: 0

What do the screens show for `COc1cc2c(O)c3c(c(-c4ccc5c(c4)OCO5)c2cc1OC)C(=O)OC3`?
S1P1 ag pot: 25; HTR1E antagonist: 34*; 5HT1a antag: 21; HTR1A agonist: -1; S1P3 ag: -1; HTR1E agonist: -1

How did Cc1noc(C)c1COc1ccc(C(=O)NCc2ccccn2)cc1 do in these assays?
S1P1 ag pot: -15; HTR1E antagonist: -4; 5HT1a antag: 11; HTR1A agonist: -1; S1P3 ag: 0; HTR1E agonist: -1

What do the screens show for `Cn1c(=O)[nH]c(=O)c2[nH]c(N(Cc3ccccc3)Cc3ccccc3)nc21`?
S1P1 ag pot: -56; HTR1E antagonist: 29*; 5HT1a antag: -6; HTR1A agonist: 2; S1P3 ag: 1; HTR1E agonist: 0

How did Nc1nonc1/C(=N/O)N1CCN(CCO)CC1 do in these assays?
S1P1 ag pot: -7; HTR1E antagonist: -18; 5HT1a antag: 1; HTR1A agonist: -2; S1P3 ag: -1; HTR1E agonist: 0

How did O=C(CSc1nnc(-c2c[nH]c3ccccc23)o1)N1c2ccccc2CCc2ccccc21 do in these assays?
S1P1 ag pot: 56; HTR1E antagonist: -1; 5HT1a antag: 32; HTR1A agonist: 2; S1P3 ag: 0; HTR1E agonist: 0

Results for CCOC(=O)C(C(=O)OCC)C(C)C#CCN1CCCCC1 (stereo unspecified) ?
S1P1 ag pot: -3; HTR1E antagonist: 0; 5HT1a antag: -2; HTR1A agonist: -4; S1P3 ag: -1; HTR1E agonist: 0

Results for CC(C)Cc1nc2oc3c(NCc4cccnc4)ncnc3c2c2c1CCC2 ?
S1P1 ag pot: -59; HTR1E antagonist: 35*; 5HT1a antag: -2; HTR1A agonist: 0; S1P3 ag: 0; HTR1E agonist: 2

Results for Cc1cc(C)c(NC(=O)c2cc3c(nc4sccn43)s2)c(C)c1 ?
S1P1 ag pot: 0; HTR1E antagonist: 29*; 5HT1a antag: 23; HTR1A agonist: 0; S1P3 ag: 1; HTR1E agonist: 0

What do the screens show for `Cc1ccc(C(C)C)c(OCc2nc(-c3nonc3N)no2)c1`?
S1P1 ag pot: 92*; HTR1E antagonist: 22; 5HT1a antag: -22; HTR1A agonist: 1; S1P3 ag: 17*; HTR1E agonist: 0
